Ecoli rRNA inh: inhibits bacterial ribosomal RNA function over humanized ribosomes; GFP signal change (wild-type ribosome), % (concentration not given with the values); AID 720706; 350,000 compounds, 1.6% hits; E. coli WT GFP vs humanized-ribosome RFP mutants, fluorescence, 24 h; stronger effect = lower value; DMSO median 0, no signal -100;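 active = significant combined selectivity score with lowered wild-type GFP, culture density cut under 30%, mutant RFP and density less affected; inactive = any of these conditions unmet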
S100A4 inh HTS: blocks human S100A4 binding to myosin IIA peptide | S100A4/TAMRA-MyoIIA peptide fluorescence polarization | inhibition, % at 10.7 µM | 360,000 compounds, 0.14% hits | AID 652163;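 active = mean inhibition of at least 70% across replicates, with every replicate also reaching that level; inconclusive = mean inhibition reaches 70% but some replicates fall short; inactive = mean inhibition below 70%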
Target sequence (P26447 whole entry, looked up): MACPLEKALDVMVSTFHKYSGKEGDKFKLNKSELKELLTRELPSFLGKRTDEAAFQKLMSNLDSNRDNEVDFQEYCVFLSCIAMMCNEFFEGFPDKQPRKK
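Material: human S100A4 monomer with TAMRA-labelled myosin IIA peptide; buffer or medium: HEPES pH 7.2 with CaCl2, KCl, NaCl, DTT, Triton; compound dosing: one concentration per compound; schedule: 5 min incubation before reading; benchmarks: neutral control DMSO, positive control TFP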
DENV2 CPE: protects cells from dengue virus 2 cytopathic effect. DENV2-infected cells, cytopathic effect rescue, plate reader. CPE inhibition, % at 9.99 µM. 350,000 compounds, 1.7% hits. AID 651640; in the data active = CPE inhibition above about 20%, passing the limit was not always enough; inconclusive = no clear call, values can overlap the other calls; tested in BHK-21 cells
AF4-AF9 inh: inhibitors of human MLL-AF4/AF9 interaction | P42568 | AlphaScreen, biotin-AF4 peptide binding to FLAG-AF9 | inhibition, % at 10 µM | 350,000 compounds, 0.47% hits | AID 651704;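 active = every replicate reaching a set inhibition limit, whatever the replicate mean, cut at about 25% in these data; inconclusive = mean inhibition reaches that limit but some replicates miss it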
Cneo AK release: Cryptococcus neoformans lysis via adenylate kinase release. lysis activity, % at 15 µM. C. neoformans lysis, adenylate kinase release luminescence, 4 h; normalised: neutral wells 0, clomiphene wells 100. 360,000 compounds, 0.2% hits;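 active = mean lysis activity across replicates of at least 80%, whatever share of replicates individually reach that level; inactive = mean lysis activity below 80%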
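Material: C. neoformans cells; Schedule: 4 h static compound exposure, 37 °C, read 1 h post-reagent; Measured by: adenylate kinase release luminescence; Read-out: signal increase indicating cell lysis; Controls: Clomiphene as positive lysis control.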
PfHsp90 yeast 2: growth inhibition of yeast expressing Plasmodium Hsp90; S. cerevisiae expressing PfHsp90, BacTiter-Glo ATP, 48 h; yeast lacking PDR1 and PDR3 efflux regulators; inhibition, % at 9.4 µM; 310,000 compounds, 0.32% hits;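 active = every replicate shows inhibition above about 80%, whatever the replicate mean, limit read from the data; inconclusive = mean inhibition reaches the set limit but some replicate falls short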
Each line names hits and unclear results; the compound was inactive in the other large screens. An excerpt weighted towards active compounds, which were near 3.2% of everything screened.

C[C@@H]1CCCCO[C@H](CN(C)Cc2ccc(Cl)c(Cl)c2)[C@@H](C)CN([C@@H](C)CO)C(=O)c2cc(NS(C)(=O)=O)ccc2O1	none (no result: PfHsp90 yeast 2)
Cn1cnc(S(=O)(=O)N[C@@H]2CC[C@H](CC(=O)NCC3CCCCC3)O[C@@H]2CO)c1	DENV2 CPE 84 (no result: PfHsp90 yeast 2)
COc1ccc2c3c([nH]c2c1)[C@@H](CO)N(S(C)(=O)=O)CC31CCN(Cc2cccc(F)c2)CC1	AF4-AF9 inh 27 (no result: S100A4 inh HTS, Cneo AK release, PfHsp90 yeast 2)
Cc1ccccc1-c1cnc2c(c1)C(=O)N([C@@H](C)CO)C[C@H](C)[C@@H](CN(C)C(=O)CC1CC1)O2	none (no result: S100A4 inh HTS, DENV2 CPE, AF4-AF9 inh, Cneo AK release, PfHsp90 yeast 2)
CO[C@H]1CN(C)C(=O)c2ccc(NC(C)=O)cc2OC[C@@H](C)N(Cc2ccc(F)cc2)C[C@@H]1C	none (no result: PfHsp90 yeast 2)
O=C(Nc1ccc2c(c1)OCO2)N1[C@@H]2CNC[C@H]1C2c1ccc(/C=C/c2ccccc2)cc1 (stereo partly drawn)	DENV2 CPE 79 (no result: Cneo AK release, PfHsp90 yeast 2)
O=C(Nc1cc(F)ccc1F)N1CCCCN2[C@H](CO)[C@H](c3ccc(-c4ccccc4)cc3)[C@@H]2C1	none (no result: PfHsp90 yeast 2)
C[C@H]1CCCCO[C@@H](CN(C)C(=O)C2CCCCC2)[C@@H](C)CN([C@@H](C)CO)C(=O)c2cc(N(C)C)ccc2O1	none (no result: S100A4 inh HTS, DENV2 CPE, AF4-AF9 inh, Cneo AK release, PfHsp90 yeast 2)
Cc1cccc(-c2ccc([C@@H]3[C@H](CO)N4CCCCN(S(=O)(=O)c5ccccc5C)C[C@@H]34)cc2)c1	Ecoli rRNA inh -43 (no result: PfHsp90 yeast 2)
COc1ccc(C(CCN2CCCC(C)C2)c2c(OC)cc(OC)c3c(-c4ccccc4)cc(=O)oc23)cc1 (stereo not drawn)	DENV2 CPE inconclusive, AF4-AF9 inh 27.3
COc1cc2nc(Nc3ccc(C)c(C)c3)nc(N)c2cc1OC	Ecoli rRNA inh -38, AF4-AF9 inh 26
C[C@H](CO)N1C[C@H](C)[C@H](CN(C)C(=O)Nc2ccc3c(c2)OCO3)Oc2ccc(NC(=O)Nc3ccc4c(c3)OCO4)cc2C1=O	none (no result: PfHsp90 yeast 2)
CO[C@H]1CN(C)C(=O)c2ccc(NC(=O)C3CC3)cc2OC[C@@H](C)N(Cc2ccc(F)cc2)C[C@H]1C	none (no result: PfHsp90 yeast 2)
C[C@@H]1CN([C@@H](C)CO)C(=O)c2cc(C3=CCCCC3)cnc2O[C@@H]1CN(C)C(=O)Cc1ccccc1	DENV2 CPE 46 (no result: PfHsp90 yeast 2)
COc1ccccc1C(=O)Nc1ccc2ccccc2c1	Ecoli rRNA inh -33 (no result: Cneo AK release)
CO[C@H]1CN(C)C(=O)c2ccc(NC(=O)NC(C)C)cc2OC[C@@H](C)N(C(=O)NC(C)C)C[C@H]1C	S100A4 inh HTS 88.9 (no result: PfHsp90 yeast 2)
CO[C@H](CN(C)S(=O)(=O)c1ccccc1)[C@@H](C)CN(C(=O)Nc1ccccc1F)[C@@H](C)CO	none (no result: PfHsp90 yeast 2)
Cc1ccc(Cn2c(N)nc3ccccc32)cc1	none
Cc1cccc(-c2ccc([C@@H]3[C@H](CO)N4CCCCN(S(=O)(=O)c5cccc(C)c5)C[C@@H]34)cc2)c1	Ecoli rRNA inh -28, DENV2 CPE 23 (no result: PfHsp90 yeast 2)
CN(C)CC(=O)N[C@@H]1C=C[C@@H](CC(=O)O)O[C@@H]1CO	none (no result: Cneo AK release, PfHsp90 yeast 2)
NC(N)=N/N=C(\N=Nc1ccccc1)c1ccc(Cl)cc1	AF4-AF9 inh 35 (no result: Cneo AK release)
CCC(=O)N1[C@H](CO)[C@H](c2ccc(-c3ccc(F)cc3)cc2)[C@@H]1CN(C)C(C)=O	none (no result: PfHsp90 yeast 2)
C[C@H]1CN([C@@H](C)CO)C(=O)c2cc(NC(=O)C3CC3)ccc2O[C@@H]1CN(C)CC1CCCCC1	none (no result: PfHsp90 yeast 2)
N=c1c2c(ncn1CCCO)Oc1ccc3ccccc3c1C2c1ccccc1 (stereo not drawn)	Ecoli rRNA inh -19 (no result: PfHsp90 yeast 2)
O=C(NCCc1ccc(C(F)(F)F)cc1)C1CCC(=O)N(CCCc2ccccc2)C1 (stereo not drawn)	Ecoli rRNA inh -45.7
COc1ccccc1-c1cnc2c(c1)C(=O)N([C@@H](C)CO)C[C@@H](C)[C@@H](CN(C)C(=O)c1ccccc1)O2	none (no result: S100A4 inh HTS, AF4-AF9 inh, PfHsp90 yeast 2)
C=CCN1C(=O)c2ccccc2Sc2ccc(C(=O)NCC(OC)OC)cc21	DENV2 CPE 29

Assay outcomes from PubChem BioAssay.
